For 45 compounds, IC50 and inhibition results are on record in ChEMBL document CHEMBL1782035, “Synthesis and SAR of piperazine amides as novel c-jun N-terminal kinase (JNK) inhibitors” (Bioorg Med Chem Lett, 2009).

Activity calls are given as the source filed them. No cut-off for these calls is given here.

As usually defined, the IC50 is the concentration at which inhibition is half-maximal. Read a low IC50 as greater potency.

Test [1] addresses Mitogen-activated protein kinase 10 (Homo sapiens, UniProt P53779). Nature of the test: Inhibition of JNK3 using biotinylated ATF2 and ATP substrates by HTRF assay. The method in brief: (§1)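 HTRF kinase assay with final JNK1 at 0.1 nM or JNK3 at 0.3 nM, biotinylated ATF-2 at 0.4 nM and ATP at 1 μM. Phospho-Thr71-ATF-2 product was detected with a Europium-cryptate anti-phospho-Thr71-ATF-2 antibody and a streptavidin-allophycocyanin-XL acceptor. 10-point dose-response curves were run in duplicate, and IC50 was obtained from a four-parameter logistic fit.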
On the technique in general: TR-FRET usually uses a lanthanide donor and a delayed reading to cut background.

For test [2], the target named is Mitogen-activated protein kinase 8 (Homo sapiens, UniProt P45983). Nature of the test: Inhibition of JNK1 using biotinylated ATF2 and ATP substrates by HTRF assay. The method in brief:
as §1

A short description of test [3]: Inhibition of p38.
A short description of test [4]: Inhibition of JNK-mediated c-jun phosphorylation in rat INS-1 cells by ELISA incubated for 3 hrs at 37 degC. Format: cell-based. The following applies: INS1, 3 h. An outline of the steps: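 INS-1 β-pancreatic cells seeded at 3.5 × 10^4 cells/well in RPMI 1640 with 10% FBS, cultured overnight at 37 °C, 5% CO2. Cells exposed 3 h to 4 mM streptozoicin plus inhibitor (DMSO) in a 10-point dilution spanning four logs, then lysed. Phospho-c-jun captured overnight at 4 °C by sandwich ELISA, TMB read at 450 nm; EC50 from four-parameter logistic.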
(An ELISA detects its analyte on a solid surface through an enzyme-linked reagent.)

Sequence of Mitogen-activated protein kinase 10 (P53779 whole entry): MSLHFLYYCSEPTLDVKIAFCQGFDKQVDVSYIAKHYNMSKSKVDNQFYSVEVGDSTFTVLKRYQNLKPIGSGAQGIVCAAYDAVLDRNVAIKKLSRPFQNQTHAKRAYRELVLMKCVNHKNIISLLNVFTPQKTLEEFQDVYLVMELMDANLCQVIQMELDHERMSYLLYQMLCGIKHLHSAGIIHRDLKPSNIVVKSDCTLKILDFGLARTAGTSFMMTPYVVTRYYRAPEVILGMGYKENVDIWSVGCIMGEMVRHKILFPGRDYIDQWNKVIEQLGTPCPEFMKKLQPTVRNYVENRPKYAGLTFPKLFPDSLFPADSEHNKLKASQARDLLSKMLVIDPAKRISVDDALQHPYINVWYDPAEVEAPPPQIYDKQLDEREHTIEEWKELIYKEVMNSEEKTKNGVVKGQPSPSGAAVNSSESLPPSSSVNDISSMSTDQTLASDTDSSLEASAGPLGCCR
Sequence of Mitogen-activated protein kinase 8 (P45983 whole entry): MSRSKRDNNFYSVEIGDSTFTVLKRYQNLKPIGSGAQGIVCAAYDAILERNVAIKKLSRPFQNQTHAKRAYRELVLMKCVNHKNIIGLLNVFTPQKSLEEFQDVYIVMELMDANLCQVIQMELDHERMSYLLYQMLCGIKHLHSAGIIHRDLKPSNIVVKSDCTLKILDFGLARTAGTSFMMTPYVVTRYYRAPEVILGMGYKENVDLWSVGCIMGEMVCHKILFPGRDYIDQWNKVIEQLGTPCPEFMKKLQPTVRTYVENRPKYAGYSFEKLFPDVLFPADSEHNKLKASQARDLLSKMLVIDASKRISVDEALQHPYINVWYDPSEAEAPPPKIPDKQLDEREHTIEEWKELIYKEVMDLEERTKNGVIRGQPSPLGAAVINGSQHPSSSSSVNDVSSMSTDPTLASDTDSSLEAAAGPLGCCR

As for `CC(C)N1CCN(c2c(Cl)cccc2NC(=O)c2ccc(Br)o2)CC1`, the results for the half-inhibitory concentration (IC50) in test [1] and in test [2] were 2200 nM and 1500 nM, respectively. Also, in test [3], the inhibition result was “inactive”.

`C=CCN1CCN(c2c(Cl)cccc2NC(=O)c2cccc(Br)n2)CC1` registered an IC50 in test [1] of 2000 nM.

As for `CC(=O)Nc1ccc(C(=O)Nc2cccc(C)c2N2CCC3(CC2)OCCO3)o1`, the 50% inhibitory concentration (IC50) stood at 11000 nM in test [1] and 5800 nM in test [2].

Turning to `COc1ccc(C(=O)Nc2cccc(C)c2N2CCC3(CC2)OCCO3)o1`, the figures for the IC50 in test [1] and in test [2] were 620 nM and 450 nM, respectively.

Take `CCc1ccc(C(=O)Nc2cccc(C)c2N2CCC3(CC2)OCCO3)o1`: the IC50 in test [1] is 1000 nM; in test [2] it was 1400 nM.

In test [1], `C=CCN1CCN(c2c(Cl)cccc2NC(=O)c2cscn2)CC1` registered an IC50 of 2300 nM.

Turning to `C=CCN1CCN(c2c(Cl)cccc2NC(=O)c2csc(C)n2)CC1`, the IC50 in test [1] is 5800 nM.

On to `C=CCN1CCN(c2c(NC(=O)c3ccc(Br)o3)cccc2C(F)(F)F)CC1`, for which the IC50 in test [1] and in test [2] was over 20000 nM each time. Besides, the inhibition result in test [3] is “inactive”.

Consider `O=C(Nc1cccc(Cl)c1N1CCN(CCc2ccccc2)CC1)c1ccc(Br)o1`, for which the IC50 in test [1] is 1400 nM; in test [2] it was 900 nM. In addition, the inhibition result in test [3] was “inactive”.

Take `O=C(Nc1cccc(Cl)c1N1CCN(C(=O)C(F)(F)F)CC1)c1ccc(Br)o1`: the IC50 in test [1] and in test [2] was over 20000 nM throughout. For the same compound, the inhibition entry in test [3] was “inactive”.

As for `C=CCN1CCN(c2c(Cl)cccc2NC(=O)c2ccc(C#N)cn2)CC1`, the IC50 in test [1] and in test [2] was over 20000 nM in each case.

As to `C=CCN1CCN(c2c(C)cccc2NC(=O)c2ccc(Br)o2)CC1`, the IC50 in test [1] is 200 nM; in test [2] it was 180 nM. For the same compound, the inhibition entry in test [3] is “inactive”.

In the case of `Cc1cccc(NC(=O)c2ccc(Cc3ccccc3)o2)c1N1CCC2(CC1)OCCO2`, the 50% inhibitory concentration (IC50) in test [1] is 4800 nM; in test [2], 3200 nM.

In the case of `Cc1ccc(C(=O)Nc2cccc(C)c2N2CCC3(CC2)OCCO3)o1`, the IC50 in test [1] stood at 530 nM; in test [2], 330 nM.

On to `C=C(C)CN1CCN(c2c(Cl)cccc2NC(=O)c2ccc(Br)o2)CC1`, for which the IC50 is 3300 nM in test [4], 540 nM in test [1] and 400 nM in test [2]. In addition, the inhibition result in test [3] was “inactive”.

On to `O=C(Nc1cccc(Cl)c1N1CCNCC1)c1ccc(Br)o1`, for which the IC50 in test [1] was found to be 9900 nM; in test [2] it was 4100 nM. The inhibition result in test [3] was “inactive”.

Consider `O=C(Nc1cccc(Cl)c1N1CCN(Cc2ccccc2)CC1)c1ccc(Br)o1`, for which the IC50 in test [1] stood at 1100 nM; in test [2], 880 nM. The inhibition result in test [3] was “inactive”.

As to `Cc1cccc(NC(=O)c2ccc(Cl)o2)c1N1CCC2(CC1)OCCO2`, the IC50 in test [1] was 80 nM; in test [2], 40 nM.

In the case of `Cc1cccc(NC(=O)c2ccc(Br)o2)c1N1CCC2(CC1)OCCO2`, the IC50 in test [1] turned out to be 60 nM; in test [2] it was 90 nM.

As to `Cc1cccc(NC(=O)c2ccc(C(F)F)o2)c1N1CCC2(CC1)OCCO2`, the IC50 in test [1] was determined as 350 nM; in test [2] it was 260 nM.

Take `C=CCN1CCN(c2c(Cl)cccc2NC(=O)c2nc(Br)cs2)CC1`: the IC50 in test [1] and in test [2] was 1800 nM in each case.

Take `CC(C)(C)OC(=O)N1CCN(c2c(Cl)cccc2NC(=O)c2ccc(Br)o2)CC1`: the half-inhibitory concentration (IC50) is over 20000 nM in test [1] and 6300 nM in test [2]. For the same compound, the inhibition entry in test [3] was “inactive”.

Regarding `C#CCN1CCN(c2c(F)cccc2NC(=O)c2ccc(Br)o2)CC1`, the IC50 was determined as 290 nM in test [1] and 110 nM in test [2]. Also, in test [3], the inhibition result is “inactive”.

As for `C=CCN1CCN(c2c(Cl)cccc2NC(=O)c2cnc(Br)s2)CC1`, the IC50 in test [1] was 310 nM; in test [2], 330 nM.

In the case of `C=CCN1CCN(c2c(Cl)cccc2NC(=O)c2ccno2)CC1`, half-maximal inhibition in test [1] (IC50) required 5000 nM.

Take `O=C(Nc1cccc(Cl)c1N1CCN(C2CC2)CC1)c1ccc(Br)o1`: the IC50 in test [1] was found to be 960 nM; in test [2], 180 nM. Further, the inhibition entry in test [3] is “inactive”.

For `C=CCN1CCN(c2c(NC(=O)c3ccc(Br)o3)cccc2-c2ccccc2)CC1`, the IC50 in test [1] and in test [2] was over 20000 nM throughout. Further, the inhibition result in test [3] was “inactive”.

On to `C=CCN1CCN(c2c(Br)cccc2NC(=O)c2ccc(Br)o2)CC1`, for which the IC50 in test [1] and in test [2] was over 20000 nM throughout. Moreover, in test [3], the inhibition entry is “inactive”.

For `CC(=O)N1CCN(c2c(Cl)cccc2NC(=O)c2ccc(Br)o2)CC1`, the results for the IC50 in test [1] and in test [2] were 810 nM and 600 nM, respectively. For the same compound, in test [3], the inhibition result is “inactive”.

For `C=CCN1CCN(c2c(Cl)cccc2NC(=O)c2cccc(Br)c2)CC1`, the IC50 in test [1] worked out at 6400 nM; in test [2], 7100 nM.

As to `C=CCN1CCN(c2c(Cl)cccc2NC(=O)c2ccc[nH]2)CC1`, the results for the IC50 in test [1] and in test [2] were 8900 nM and 4500 nM, respectively.

On to `Cc1cccc(NC(=O)c2ccc(Nc3ccccc3)o2)c1N1CCC2(CC1)OCCO2`, for which the IC50 in test [1] and in test [2] was over 20000 nM each time.

As to `C=CCN1CCN(c2c(NC(=O)c3ccc(Br)o3)cccc2Nc2ccccc2)CC1`, the IC50 in test [1] and in test [2] was over 20000 nM in each case. For the same compound, the inhibition entry in test [3] is “inactive”.

`CCN1CCN(c2c(Cl)cccc2NC(=O)c2ccc(Br)o2)CC1`: the IC50 in test [2] was 490 nM; in test [3] it was over 20000 nM.

Consider `C#CCN1CCN(c2c(Cl)cccc2NC(=O)c2ccc(Br)o2)CC1`, for which half-maximal inhibition in test [2] (IC50) required 140 nM. Further, the inhibition result in test [3] is “inactive”.

Turning to `Cc1cccc(NC(=O)c2ccc(F)o2)c1N1CCC2(CC1)OCCO2`, the IC50 in test [1] worked out at 410 nM; in test [2] it was 210 nM.

With `C=CCN1CCN(c2c(Cl)cccc2NC(=O)c2cccc(C)n2)CC1`, the IC50 amounted to 2000 nM in test [1] and 1800 nM in test [2].

With `CC#Cc1ccc(C(=O)Nc2cccc(C)c2N2CCC3(CC2)OCCO3)o1`, the IC50 in test [1] and in test [2] was 110 nM each time.

For the compound `O=C(Nc1cccc(Cl)c1N1CCN(c2ccccn2)CC1)c1ccc(Br)o1`, the figures for the IC50 in test [1] and in test [2] were 1000 nM and 1200 nM, respectively. The inhibition entry in test [3] is “inactive”.

For `C=CCN1CCN(c2c(Cl)cccc2NC(=O)c2ccc(Br)o2)CC1`, the IC50 in test [1] stood at 330 nM; in test [2], 240 nM. Moreover, the inhibition entry in test [3] was “inactive”.

As for `CN1CCN(c2c(Cl)cccc2NC(=O)c2ccc(Br)o2)CC1`, the figures for the IC50 in test [1] and in test [2] were 1200 nM and 360 nM, respectively. The inhibition result in test [3] was “inactive”.

As to `O=C(Nc1cccc(Cl)c1N1CCN(Cc2ccco2)CC1)c1ccc(Br)o1`, the IC50 in test [1] worked out at 250 nM; in test [2], 270 nM. Besides, the inhibition entry in test [3] is “inactive”.

Turning to `CCCN1CCN(c2c(Cl)cccc2NC(=O)c2ccc(Br)o2)CC1`, the figures for the IC50 in test [1] and in test [2] were 900 nM and 630 nM, respectively. Moreover, the inhibition entry in test [3] is “inactive”.

Turning to `C=CCN1CCN(c2c(Cl)cccc2NC(=O)c2ncccn2)CC1`, the IC50 in test [1] and in test [2] was over 20000 nM throughout.

Regarding `Cc1cccc(NC(=O)c2ccc(C#N)o2)c1N1CCC2(CC1)OCCO2`, the IC50 was 210 nM in test [1] and 230 nM in test [2].
